For assay [1], the target named is GTPase HRas (Homo sapiens) (UniProt P01112). Put plainly: Inhibitory [3H]GDP concentration against cellular p21 Ha-ras. Put shortly:
(§1)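 Filter-binding competition: GDP-bound Ha-ras p21 (1 μM; 1 μg) with [3H]GDP (3 μM per footnote, 2 μM in methods) plus analogue over a concentration range, in 50 mM Tris-HCl pH 7.5, 10 mM DTT, 0.5 mM MgCl2, 100 mM NH4Cl, 5 mM EDTA, 45 min, 37 °C. Quenched with cold Mg2+, filtered through nitrocellulose, counted. Krel = [3H]GDP concentration/analogue concentration at 50% inhibition.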

Assay [2] has the same target. Description: Inhibitory [3H]GDP concentration against oncogenic Ha-ras protein (p21 Leu-61). Put shortly:
as §1

In ChEMBL document CHEMBL1125847, “Interaction of GTP derivatives with cellular and oncogenic ras-p21 proteins” (J Med Chem, 1991) one finds K rel data, which are given here for 15 compounds.

Sequence of GTPase HRas (Homo sapiens) (P01112 whole entry, looked up): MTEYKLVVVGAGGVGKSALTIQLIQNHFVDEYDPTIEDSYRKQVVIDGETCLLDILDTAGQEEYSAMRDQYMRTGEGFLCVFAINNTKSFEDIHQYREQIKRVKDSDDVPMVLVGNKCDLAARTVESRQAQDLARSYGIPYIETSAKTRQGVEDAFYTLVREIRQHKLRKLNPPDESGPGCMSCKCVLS

`Nc1nc(O)c2ncn(COC(CO)COP(=O)(O)OP(=O)(O)OP(=O)(O)O)c2n1` (stereo not given): the K rel in assay [1] amounted to 0.0014; in assay [2], 0.0018.

`CN1CN(C2O[C@@H](COP(=O)(O)OP(=O)(O)OP(=O)(O)O)[C@H](O)[C@@H]2O)c2nc(N)nc(O)c21` (stereo not given in full): the K rel worked out at 0.0024 in assay [1] and 0.002 in assay [2].

In the case of `O=P(O)(O)OP(=O)(O)OP(=O)(O)OC[C@@H]1OC(n2cnc3c(O)ncnc32)[C@@H](O)[C@H]1O` (stereo not given in full), the K rel in assay [1] was 0.11; in assay [2] it was 0.09.

In the case of `Nc1nc2c(ncn2COCCOP(=O)(O)OP(=O)(O)OP(=O)(O)O)c(=O)[nH]1`, the K rel came out at 0.0012 in assay [1] and 0.0011 in assay [2].

`Nc1nc2c(ncn2[C@H]2CC[C@@H](COP(=O)(O)OP(=O)(O)OP(=O)(O)O)O2)c(=O)[nH]1`: the K rel in assay [1] worked out at 0.28; in assay [2], 0.18.

As to `Cc1ccc(Nc2nc(O)c3ncn(C4O[C@@H](COP(=O)(O)OP(=O)(O)OP(=O)(O)O)[C@H](O)[C@@H]4O)c3n2)cc1` (stereo not given in full), the K rel came to 1.14 in assay [1] and 1.34 in assay [2].

Take `O=P(O)(O)OP(=O)(O)OP(=O)(O)OC[C@@H]1OC(n2cnc3c(O)nc(Nc4ccc(F)cc4)nc32)[C@@H](O)[C@H]1O` (stereo not given in full): the K rel stood at 1.77 in assay [1] and 2.38 in assay [2].

With `O=P(O)(O)OP(=O)(O)OP(=O)(O)OC[C@@H]1OC(n2cnc3c(O)nc(Br)nc32)[C@@H](O)[C@H]1O` (stereo not given in full), the K rel came out at 0.04 in assay [1] and 0.05 in assay [2].

Consider `CCCCNc1nc(O)c2ncn(C3O[C@@H](COP(=O)(O)OP(=O)(O)OP(=O)(O)O)[C@H](O)[C@@H]3O)c2n1` (stereo not given in full), for which the K rel in assay [1] turned out to be 0.59; in assay [2], 0.68.

Consider `CCCCc1ccc(Nc2nc(O)c3ncn(C4O[C@@H](COP(=O)(O)OP(=O)(O)OP(=O)(O)O)[C@H](O)[C@@H]4O)c3n2)cc1` (stereo not given in full), for which the K rel in assay [1] was found to be 3.3; in assay [2] it was 6.

`Nc1nc(O)c2ncn([C@H]3O[C@@H](COP(=O)(O)OP(=O)(O)OP(=O)(O)O)[C@H](O)[C@@H]3O)c2n1`: the K rel in assay [1] is 1.1; in assay [2] it was 1.2.

In the case of `Nc1nc(O)c2ccn(C3O[C@@H](COP(=O)(O)OP(=O)(O)OP(=O)(O)O)[C@H](O)[C@@H]3O)c2n1` (stereo not given in full), the K rel in assay [1] is 0.08; in assay [2] it was 0.05.

In the case of `O=P(O)(O)OP(=O)(O)OP(=O)(O)OC[C@@H]1OC(n2cnc3c(O)nc(NCCCCc4ccccc4)nc32)[C@@H](O)[C@H]1O` (stereo not given in full), the K rel stood at 1.19 in assay [1] and 1.1 in assay [2].

On to `O=P(O)(O)OP(=O)(O)OP(=O)(O)OC[C@@H]1OC(n2cnc3c(O)nc(Nc4ccc(Br)cc4)nc32)[C@@H](O)[C@H]1O` (stereo not given in full), for which the K rel is 2.28 in assay [1] and 2.1 in assay [2].

As for `Nc1nc(O)c2ncn(C3OC(COP(=O)(O)OP(=O)(O)OP(=O)(O)O)CC3O)c2n1` (stereo not given), the K rel in assay [1] and in assay [2] was 0.85 throughout.
